Tests used:
Format in all cases: functional
OVCAR-8 = assay: Growth inhibition of human OVCAR8 cells at 10 uM after 48 hrs by coulter counter method; conditions: OVCAR-8, 48 h, read-out: GI
Outline: (§1)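 NCI 60-cell-line panel, single dose. Compound dissolved first in DMSO, then diluted in phosphate-buffered saline so that every final dilution held under 1% DMSO. Duplicate wells received cells at 6 × 10⁴ cells/ml. Controls held PBS/DMSO at the same dilution. Plates were incubated 48 h at 37 °C under 5% CO₂. Cells were then diluted 10-fold in saline and counted on a Coulter counter, with counts corrected for the dilution. Results are given as percent growth inhibition.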

U-251 = assay: Growth inhibition of human U251 cells at 10 uM after 48 hrs by coulter counter method; conditions: U-251, 48 h, read-out: GI; outline: as §1
HCT-15 = assay: Growth inhibition of human HCT15 cells at 10 uM after 48 hrs by coulter counter method; conditions: HCT-15, 48 h, read-out: GI; outline: as §1
SF-295 = assay: Growth inhibition of human SF295 cells at 10 uM after 48 hrs by coulter counter method; conditions: SF-295, 48 h, read-out: GI; outline: as §1
SR = assay: Growth inhibition of human SR cells at 10 uM after 48 hrs by coulter counter method; conditions: read-out: GI; outline: as §1
Malme-3M = assay: Growth inhibition of human MALME-3M cells at 10 uM after 48 hrs by coulter counter method; conditions: read-out: GI; outline: as §1
786-0 = assay: Growth inhibition of human 786-0 cells at 10 uM after 48 hrs by coulter counter method; conditions: 786-0, 48 h, read-out: GI; outline: as §1
ACHN = assay: Growth inhibition of human ACHN cells at 10 uM after 48 hrs by coulter counter method; conditions: read-out: GI; outline: as §1
SN12C = assay: Growth inhibition of human SN12C cells at 10 uM after 48 hrs by coulter counter method; conditions: read-out: GI; outline: as §1
UACC-62 = assay: Growth inhibition of human UACC62 cells at 10 uM after 48 hrs by coulter counter method; conditions: UACC-62, 48 h, read-out: GI; outline: as §1
A549 = assay: Growth inhibition of human A549 cells at 10 uM after 48 hrs by coulter counter method; conditions: A549, 48 h, read-out: GI; outline: as §1
SK-MEL-28 = assay: Growth inhibition of human SK-MEL-28 cells at 10 uM after 48 hrs by coulter counter method; conditions: SK-MEL-28, 48 h, read-out: GI; outline: as §1
NCI/ADR-RES = assay: Growth inhibition of human NCI/ADR-RES cells at 10 uM after 48 hrs by coulter counter method; conditions: read-out: GI; outline: as §1
SNB-75 = assay: Growth inhibition of human SNB75 cells at 10 uM after 48 hrs by coulter counter method; conditions: SNB-75, 48 h, read-out: GI; outline: as §1
BT-549 = assay: Growth inhibition of human BT549 cells at 10 uM after 48 hrs by coulter counter method; conditions: BT-549, 48 h, read-out: GI; outline: as §1
HL-60(TB) = assay: Growth inhibition of human HL-60(TB) cells at 10 uM after 48 hrs by coulter counter method; conditions: HL-60, 48 h, read-out: GI
Outline: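 Single-dose screen on the NCI 60-line panel (leukemia subpanel). Compound is dissolved in DMSO and diluted in PBS, with final DMSO below 1%. Duplicate wells hold 6 × 10⁴ cells/ml at 37 °C, 5% CO₂, for 48 h. Cells are counted by Coulter counter after 10-fold saline dilution. Read-out is percent growth versus PBS/DMSO controls, expressed as % growth inhibition.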

EKVX = assay: Growth inhibition of human EKVX cells at 10 uM after 48 hrs by coulter counter method; conditions: read-out: GI; outline: as §1
T47D = assay: Growth inhibition of human T47D cells at 10 uM after 48 hrs by coulter counter method; conditions: read-out: GI; outline: as §1
CAKI-1 = assay: Growth inhibition of human Caki1 cells at 10 uM after 48 hrs by coulter counter method; conditions: CAKI-1, 48 h, read-out: GI; outline: as §1
NCI-H522 = assay: Growth inhibition of human NCI-H522 cells at 10 uM after 48 hrs by coulter counter method; conditions: NCI-H522, 48 h, read-out: GI; outline: as §1
TK-10 = assay: Growth inhibition of human TK10 cells at 10 uM after 48 hrs by coulter counter method; conditions: TK-10, 48 h, read-out: GI; outline: as §1
SF-268 = assay: Growth inhibition of human SF268 cells at 10 uM after 48 hrs by coulter counter method; conditions: SF-268, 48 h, read-out: GI; outline: as §1
MOLT-4 = assay: Growth inhibition of human MOLT4 cells at 10 uM after 48 hrs by coulter counter method; conditions: MOLT-4, 48 h, read-out: GI; outline: as §1
SK-MEL-2 = assay: Growth inhibition of human SK-MEL-2 cells at 10 uM after 48 hrs by coulter counter method; conditions: SK-MEL-2, 48 h, read-out: GI; outline: as §1
IGROV-1 = assay: Growth inhibition of human IGROV1 cells at 10 uM after 48 hrs by coulter counter method; conditions: IGROV-1, 48 h, read-out: GI; outline: as §1
MCF7 = assay: Growth inhibition of human MCF7 cells at 10 uM after 48 hrs by coulter counter method; conditions: MCF7, 48 h, read-out: GI; outline: as §1
NCI-H23 = assay: Growth inhibition of human NCI-H23 cells at 10 uM after 48 hrs by coulter counter method; conditions: NCI-H23, 48 h, read-out: GI; outline: as §1
K562 = assay: Growth inhibition of human K562 cells at 10 uM after 48 hrs by coulter counter method; conditions: K562, 48 h, read-out: GI; outline: as §1
LOX IMVI = assay: Growth inhibition of human LOXIMVI cells at 10 uM after 48 hrs by coulter counter method; conditions: read-out: GI; outline: as §1
NCI-H226 = assay: Growth inhibition of human NCI-H226 cells at 10 uM after 48 hrs by coulter counter method; conditions: NCI-H226, 48 h, read-out: GI; outline: as §1
SK-MEL-5 = assay: Growth inhibition of human SK-MEL-5 cells at 10 uM after 48 hrs by coulter counter method; conditions: SK-MEL-5, 48 h, read-out: GI; outline: as §1
CCRF-CEM = assay: Growth inhibition of human CCRF-CEM cells at 10 uM after 48 hrs by coulter counter method; conditions: read-out: GI; outline: as §1
A498 = assay: Growth inhibition of human A498 cells at 10 uM after 48 hrs by coulter counter method; conditions: A498, 48 h, read-out: GI; outline: as §1
HT-29 = assay: Growth inhibition of human HT-29 cells at 10 uM after 48 hrs by coulter counter method; conditions: HT-29, 48 h, read-out: GI; outline: as §1
NCI-H322M = assay: Growth inhibition of human NCI-H322M cells at 10 uM after 48 hrs by coulter counter method; conditions: read-out: GI; outline: as §1
M14 = assay: Growth inhibition of human M14 cells at 10 uM after 48 hrs by coulter counter method; conditions: M14, 48 h, read-out: GI; outline: as §1
KM12 = assay: Growth inhibition of human KM12 cells at 10 uM after 48 hrs by coulter counter method; conditions: KM12, 48 h, read-out: GI; outline: as §1
MDA-MB-468 = assay: Growth inhibition of human MDA-MB-468 cells at 10 uM after 48 hrs by coulter counter method; conditions: MDA-MB-468, 48 h, read-out: GI; outline: as §1
MDA-MB-435 = assay: Growth inhibition of human MDA-MB-435 cells at 10 uM after 48 hrs by coulter counter method; conditions: MDA-MB-435, 48 h, read-out: GI; outline: as §1
HCT-116 = assay: Growth inhibition of human HCT116 cells at 10 uM after 48 hrs by coulter counter method; conditions: HCT-116, 48 h, read-out: GI; outline: as §1
SNB-19 = assay: Growth inhibition of human SNB19 cells at 10 uM after 48 hrs by coulter counter method; conditions: SNB-19, 48 h, read-out: GI; outline: as §1
PC-3 = assay: Growth inhibition of human PC3 cells at 10 uM after 48 hrs by coulter counter method; conditions: PC-3, 48 h, read-out: GI; outline: as §1
UACC-257 = assay: Growth inhibition of human UACC257 cells at 10 uM after 48 hrs by coulter counter method; conditions: UACC-257, 48 h, read-out: GI; outline: as §1
RPMI-8226 = assay: Growth inhibition of human RPMI8226 cells at 10 uM after 48 hrs by coulter counter method; conditions: RPMI-8226, 48 h, read-out: GI; outline: as §1
UO-31 = assay: Growth inhibition of human UO31 cells at 10 uM after 48 hrs by coulter counter method; conditions: UO-31, 48 h, read-out: GI; outline: as §1

## NC1=CC(N)=NC2OC(c3ccc(Cl)cc3)=NN12 (stereo not given)
OVCAR-8
  inhibition of growth at 10 µM: < 10%
U-251
  inhibition of growth at 10 µM: < 10%
HCT-15
  inhibition of growth at 10 µM: < 10%
SF-295
  inhibition of growth at 10 µM: < 10%
SR
  inhibition of growth at 10 µM: < 10%
Malme-3M
  inhibition of growth at 10 µM: < 10%
786-0
  inhibition of growth at 10 µM: < 10%
ACHN
  inhibition of growth at 10 µM: < 10%
SN12C
  inhibition of growth at 10 µM: < 10%
UACC-62
  inhibition of growth at 10 µM: < 10%
A549
  inhibition of growth at 10 µM: < 10%
SK-MEL-28
  inhibition of growth at 10 µM: < 10%
NCI/ADR-RES
  inhibition of growth at 10 µM: < 10%
SNB-75
  inhibition of growth at 10 µM: < 10%
BT-549
  inhibition of growth at 10 µM: < 10%
HL-60(TB)
  inhibition of growth at 10 µM: < 10%
EKVX
  inhibition of growth at 10 µM: < 10%
T47D
  inhibition of growth at 10 µM: < 10%
CAKI-1
  inhibition of growth at 10 µM: 20.5%
NCI-H522
  inhibition of growth at 10 µM: 14%
TK-10
  inhibition of growth at 10 µM: < 10%
SF-268
  inhibition of growth at 10 µM: < 10%
MOLT-4
  inhibition of growth at 10 µM: < 10%
SK-MEL-2
  inhibition of growth at 10 µM: 10.3%
IGROV-1
  inhibition of growth at 10 µM: < 10%
MCF7
  inhibition of growth at 10 µM: < 10%
NCI-H23
  inhibition of growth at 10 µM: < 10%
K562
  inhibition of growth at 10 µM: < 10%
LOX IMVI
  inhibition of growth at 10 µM: < 10%
NCI-H226
  inhibition of growth at 10 µM: < 10%
SK-MEL-5
  inhibition of growth at 10 µM: < 10%
CCRF-CEM
  inhibition of growth at 10 µM: < 10%
A498
  inhibition of growth at 10 µM: < 10%
HT-29
  inhibition of growth at 10 µM: < 10%
NCI-H322M
  inhibition of growth at 10 µM: < 10%
M14
  inhibition of growth at 10 µM: < 10%
KM12
  inhibition of growth at 10 µM: < 10%
MDA-MB-468
  inhibition of growth at 10 µM: < 10%
MDA-MB-435
  inhibition of growth at 10 µM: < 10%
HCT-116
  inhibition of growth at 10 µM: < 10%
SNB-19
  inhibition of growth at 10 µM: < 10%
PC-3
  inhibition of growth at 10 µM: 16.3%
UACC-257
  inhibition of growth at 10 µM: < 10%
RPMI-8226
  inhibition of growth at 10 µM: < 10%
UO-31
  inhibition of growth at 10 µM: 23.8%

From ChEMBL document CHEMBL1926577, “Novel 1,3,4-heterodiazole analogues: synthesis and in-vitro antitumor activity” (2012)
